Source: PubChem BioAssay
Most compounds without a hit are left out; they make up all but 2.3% or so of the library.
TRPC4 block: TRPC4 (mouse) channel inhibition | Q9QUQ5 | HEK293 TRPC4beta/mu-opioid, DAMGO-evoked Fluo4 calcium flux; active compounds read low | B-score at 10 µM | actives 0.39% (n = 300,000);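 active = B-score over 3 SD under the library average, no early fluorescence shift, positive overall ratio signal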
Target sequence (Q9QUQ5 whole entry, looked up): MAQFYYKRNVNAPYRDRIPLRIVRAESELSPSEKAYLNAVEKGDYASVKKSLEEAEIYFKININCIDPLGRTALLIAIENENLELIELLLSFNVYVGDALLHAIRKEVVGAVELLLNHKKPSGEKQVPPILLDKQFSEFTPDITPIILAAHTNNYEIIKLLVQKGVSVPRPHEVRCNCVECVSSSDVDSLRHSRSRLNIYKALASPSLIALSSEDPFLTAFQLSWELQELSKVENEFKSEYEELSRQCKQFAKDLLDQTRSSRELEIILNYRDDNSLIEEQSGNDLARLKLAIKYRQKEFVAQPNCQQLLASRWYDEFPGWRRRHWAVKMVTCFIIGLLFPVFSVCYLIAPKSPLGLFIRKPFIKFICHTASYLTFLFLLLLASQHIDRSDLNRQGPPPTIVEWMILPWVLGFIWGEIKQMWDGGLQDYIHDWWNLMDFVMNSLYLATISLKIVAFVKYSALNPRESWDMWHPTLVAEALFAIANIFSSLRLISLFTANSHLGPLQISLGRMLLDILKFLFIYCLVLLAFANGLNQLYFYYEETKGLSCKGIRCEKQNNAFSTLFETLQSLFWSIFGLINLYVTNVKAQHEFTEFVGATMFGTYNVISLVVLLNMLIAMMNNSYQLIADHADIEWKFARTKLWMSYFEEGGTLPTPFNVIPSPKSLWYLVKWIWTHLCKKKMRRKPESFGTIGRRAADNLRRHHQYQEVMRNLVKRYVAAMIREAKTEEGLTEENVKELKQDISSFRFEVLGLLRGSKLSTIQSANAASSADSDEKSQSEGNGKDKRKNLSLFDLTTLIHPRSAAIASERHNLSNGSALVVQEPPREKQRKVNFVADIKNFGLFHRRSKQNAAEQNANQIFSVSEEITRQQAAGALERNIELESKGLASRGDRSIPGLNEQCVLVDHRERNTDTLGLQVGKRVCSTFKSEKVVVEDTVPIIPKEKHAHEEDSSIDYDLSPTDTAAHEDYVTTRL
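System: stable TRPC4beta/mu-opioid receptor HEK293 cells; Dosing: single-point compound dosing; Measured by: Fluo4 Ca2+ flux fluorescence; Read-out basis: per-well B score of integrated baseline-normalized Fluo4 ratio.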
TRPC4 potent: TRPC4 (mouse) allosteric potentiation; Q9QUQ5; HEK293 TRPC4beta/mu-opioid, DAMGO EC20, Fluo-4 Ca2+ flux; active compounds read high; B-score at 10 µM; actives 0.42% (n = 310,000); AID 2227;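 active = B-score of calcium response area above 5 SD of library B-scores, with initial fluorescence ratio within 5 SD of library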
TRPC6 activator: activators of mouse TRPC6 channel; Q61143; HEK293-TRPC6 membrane potential dye fluorescence; active compounds read high; B-score at 10 µM; actives 0.13% (n = 310,000); AID 2550;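 active = B-score of the integrated fluorescence ratio above library mean plus 3 SD, and starting fluorescence ratio within library mean plus 5 SD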;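 also: higher score means more depolarization so channel activation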
TRPC6 inhibitor: mouse TRPC6 channel inhibition; HEK293-TRPC6, membrane potential dye, ACh-evoked depolarization; active compounds read low; B-score at 10 µM; actives 1.1% (n = 310,000); AID 2553;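 active = B-score under library mean minus 3 SD, initial fluorescence not abnormally high, positive integrated signal ratio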;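 also: B-score derived from integrated fluorescence ratio over the kinetic read; more negative B-score means stronger inhibition of depolarization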
TRPC4 agonist: activators of mouse TRPC4 channel; AID 2237; actives 0.49% (n = 310,000); B-score at 10 µM; Q9QUQ5; HEK293 TRPC4beta/mu-opioid, Fluo4 calcium fluorescence; active compounds read high;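 active = B-score above 5 SD of library B-scores, and initial fluorescence ratio not above library mean plus 5 SD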;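 also: positive B-score marks a calcium rise read as TRPC4 activation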
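System: HEK293 cells stably co-expressing mouse TRPC4beta and mu-opioid receptor; Schedule: Fluo4 dye loading 45 min at room temperature, 110 s recording; Detection: Fluo4 fluorescence, kinetic; Evaluation: B-scored integrated calcium fluorescence ratio; Controls: buffer (low) and maximal DAMGO (high).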
HEK293 TRPC6 ctr: counter-screen for TRPC6 modulators: effect in parental HEK293 cells; shares compounds with TRPC6 inhibitor; membrane potential dye fluorescence; membrane potential signal change, % at 10 µM; actives 51% (n = 2,400); AID 488924;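 active = membrane potential signal moves up or down beyond 5 SD from buffer-only wells, on both duplicate plates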
HEK293 MPD ctr 2: second counter-screen for TRPC6 modulators: effect in parental HEK293 cells. shares compounds with TRPC6 inhibitor. actives 14% (n = 2,400). AID 488926. inhibition, % at 10 µM. membrane potential dye fluorescence; after compound, maximal acetylcholine stimulation;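 active = membrane potential signal drops by more than 5 SD from the mean control signal, in both duplicate plates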
TRPC4/MOR mod: tests whether TRPC6 modulators also affect mouse TRPC4; percent change from control (negative = decrease, positive = increase), % at 10 µM; HEK293 TRPC4/mu-opioid, membrane potential fluorescence; AID 488927; actives 69% (n = 2,400); shares compounds with TRPC6 inhibitor;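 active = membrane potential signal moved up or down beyond 5 SD of buffer control wells, in both duplicate plates, actives on both sides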
TRPC4 ctr inh 2: mouse TRPC4 off-target activity of TRPC6 modulators, second screen. shares compounds with TRPC6 inhibitor. HEK293 TRPC4/mu-opioid, membrane potential dye fluorescence; stimulated with maximal-effect DAMGO. inhibition, % at 10 µM. actives 55% (n = 2,400). AID 488928;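 active = drop in membrane potential signal beyond 5 SD of the control wells in both duplicate plates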;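 also: TRPC4 counter screen for TRPC6 hits run under conditions tuned for TRPC6 not TRPC4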
TRPC6 inh conf: mouse TRPC6 inhibitor confirmation | shares compounds with TRPC6 inhibitor | HEK293-TRPC6, membrane potential dye, ACh-evoked depolarization | inhibition, % at 10 µM | actives 43% (n = 3,300);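 active = fluorescence ratio falls more than 5 SD below the full-stimulation control mean, in both duplicate runs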;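 also: integrated fluorescence ratio of peak minus minimum over baseline after agonist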
TRPC6 act confirm: confirmation of mouse TRPC6 activators | shares compounds with TRPC6 inhibitor | HEK293-TRPC6 membrane potential dye fluorescence, FDSS | activation, % at 10 µM | actives 11% (n = 2,800) | AID 488961;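 active = ratio signal rise beyond 5 SD above unstimulated control wells' mean, seen in both duplicate runs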
Hits are given with their value.

For CN(C)S(=O)(=O)c1cccc(NC(=S)NCCc2ccccn2)c1 the results were TRPC4 block inactive, TRPC4 potent inactive, TRPC6 activator inactive, TRPC6 inhibitor inactive and TRPC4 agonist inactive.
CCN(CC)CCCNc1cc(C)nc2cc(-c3cccs3)nn12 was read as TRPC4 block inactive, TRPC4 potent inactive, TRPC6 activator inactive, TRPC6 inhibitor -7.54, TRPC4 agonist inactive, HEK293 TRPC6 ctr -415.5%, HEK293 MPD ctr 2 inactive, TRPC4/MOR mod -62.0%, TRPC4 ctr inh 2 51.5%, TRPC6 inh conf 44.5% and TRPC6 act confirm inactive.
Screening CN(CCNC(=O)c1cn(C)c2ccc(S(=O)(=O)N(C)C)cc2c1=O)CCc1ccccc1 returned TRPC4 block inactive, TRPC4 potent inactive, TRPC6 activator inactive, TRPC6 inhibitor inactive and TRPC4 agonist inactive.
CC1=C(C(=O)Nc2ccccc2C(F)(F)F)C(c2sccc2C)NC(=S)N1 (stereo unspecified) was read as TRPC4 block inactive, TRPC4 potent inactive, TRPC6 activator inactive, TRPC6 inhibitor inactive and TRPC4 agonist inactive.
Cc1nc2c(cc1C#N)C(=O)c1ccccc1-2 was read as TRPC4 block inactive, TRPC4 potent inactive, TRPC6 activator inactive, TRPC6 inhibitor -5, TRPC4 agonist inactive, HEK293 TRPC6 ctr -114%, HEK293 MPD ctr 2 inactive, TRPC4/MOR mod -22%, TRPC4 ctr inh 2 inactive, TRPC6 inh conf inactive and TRPC6 act confirm inactive.
For CCN(CC)CC#CCOC(=O)C(O)(c1ccccc1)C1CCCCC1 (stereo unspecified) the results were TRPC4 block inactive, TRPC4 potent inactive, TRPC6 activator inactive, TRPC6 inhibitor -6.4, TRPC4 agonist inactive, HEK293 TRPC6 ctr 121%, HEK293 MPD ctr 2 97%, TRPC4/MOR mod 26%, TRPC4 ctr inh 2 inactive and TRPC6 inh conf 81%.
For CN(C)CCCN(C(=O)c1ccc(Br)s1)c1nc2cc3c(cc2s1)OCCO3 the results were TRPC4 block inactive, TRPC4 potent inactive, TRPC6 activator inactive, TRPC6 inhibitor -6.39, TRPC4 agonist 63, HEK293 TRPC6 ctr inactive, HEK293 MPD ctr 2 inactive, TRPC4/MOR mod -13.5%, TRPC4 ctr inh 2 81.5%, TRPC6 inh conf 59.5% and TRPC6 act confirm inactive.
CC(Oc1ccc(C#N)cc1)C(=O)c1ccc(F)c(F)c1 (stereo unspecified) was read as TRPC4 block inactive, TRPC4 potent inactive, TRPC6 activator inactive, TRPC6 inhibitor inactive and TRPC4 agonist inactive.
For CC(=O)N1CCN(c2ccc(N=Cc3c(O)n(Cc4ccccc4)c(=O)[nH]c3=O)cc2)CC1 the results were TRPC4 block inactive, TRPC4 potent inactive, TRPC6 activator inactive, TRPC6 inhibitor -5.6, TRPC4 agonist inactive, HEK293 TRPC6 ctr 188%, HEK293 MPD ctr 2 inactive, TRPC4/MOR mod -24%, TRPC4 ctr inh 2 inactive, TRPC6 inh conf inactive and TRPC6 act confirm inactive.
Screening COCCCNC(=S)N1CCCN(c2nc3cc(C)c(C)cc3cc2C#N)CC1 returned TRPC4 block inactive, TRPC4 potent inactive, TRPC6 activator inactive, TRPC6 inhibitor -5.2, TRPC4 agonist inactive, HEK293 TRPC6 ctr inactive, HEK293 MPD ctr 2 inactive, TRPC4/MOR mod inactive, TRPC4 ctr inh 2 inactive and TRPC6 inh conf 60%.
Screening CCOC(=O)C1=C(C)OC(N)=C(C#N)C1c1cc2c(cc1Br)OCO2 (stereo unspecified) returned TRPC4 block inactive, TRPC4 potent inactive, TRPC6 activator inactive, TRPC6 inhibitor -5.2, TRPC4 agonist inactive, HEK293 TRPC6 ctr inactive, HEK293 MPD ctr 2 inactive, TRPC4/MOR mod inactive, TRPC4 ctr inh 2 inactive, TRPC6 inh conf inactive and TRPC6 act confirm inactive.
For Cc1ccn2cc(C34CC5CC(CC(C5)C3)C4)nc2c1 the results were TRPC4 block inactive, TRPC4 potent inactive, TRPC6 activator inactive, TRPC6 inhibitor inactive and TRPC4 agonist inactive.
Screening Cc1ccc2nc(N(CCN(C)C)C(=O)c3cc(Cl)sc3Cl)sc2c1 returned TRPC4 block inactive, TRPC4 potent inactive, TRPC6 activator inactive, TRPC6 inhibitor inactive and TRPC4 agonist inactive.
For CN(C)CCCN(C(=O)c1cc(Cl)sc1Cl)c1nc2cc3c(cc2s1)OCO3 the results were TRPC4 block inactive, TRPC4 potent inactive, TRPC6 activator inactive, TRPC6 inhibitor -5.07, TRPC4 agonist inactive, HEK293 TRPC6 ctr inactive, HEK293 MPD ctr 2 55.0%, TRPC4/MOR mod inactive, TRPC4 ctr inh 2 91.0%, TRPC6 inh conf 61.0% and TRPC6 act confirm inactive.
For C=CCn1cnc2c(oc3ccccc32)c1=O the results were TRPC4 block inactive, TRPC4 potent inactive, TRPC6 activator inactive, TRPC6 inhibitor inactive and TRPC4 agonist inactive.
For CN1CCN(/N=C/c2ccc(N(c3ccccc3)c3ccccc3)cc2)CC1 the results were TRPC4 block inactive, TRPC4 potent inactive, TRPC6 activator inactive, TRPC6 inhibitor inactive and TRPC4 agonist inactive.
O=S(=O)(NC1CCSc2ccccc21)c1ccc(Cl)nc1 (stereo unspecified) was read as TRPC4 block inactive, TRPC4 potent inactive, TRPC6 activator inactive, TRPC6 inhibitor -6.2, TRPC4 agonist inactive, HEK293 TRPC6 ctr inactive, HEK293 MPD ctr 2 inactive, TRPC4/MOR mod inactive, TRPC4 ctr inh 2 inactive, TRPC6 inh conf inactive and TRPC6 act confirm inactive.
`Cn1c(CNc2ccc(Cl)cc2)nnc1SCCN1CCCCC1` gave TRPC4 block inactive, TRPC4 potent inactive, TRPC6 activator inactive, TRPC6 inhibitor -5.14, TRPC4 agonist inactive, HEK293 TRPC6 ctr inactive, HEK293 MPD ctr 2 inactive, TRPC4/MOR mod 17.5%, TRPC4 ctr inh 2 38.0%, TRPC6 inh conf inactive and TRPC6 act confirm inactive.
For c1cnc2ccc(C(c3nnnn3C3CCCCC3)N3CCCCC3)cc2c1 (stereo unspecified) the results were TRPC4 block inactive, TRPC4 potent inactive, TRPC6 activator inactive, TRPC6 inhibitor -5.9, TRPC4 agonist inactive, HEK293 TRPC6 ctr 149%, HEK293 MPD ctr 2 inactive, TRPC4/MOR mod 35%, TRPC4 ctr inh 2 30% and TRPC6 inh conf 54%.
For CCN(CC#CCC(O)(c1ccccc1)c1ccccc1)C(C)C the results were TRPC4 block inactive, TRPC4 potent inactive, TRPC6 activator inactive, TRPC6 inhibitor inactive and TRPC4 agonist inactive.
